Experimental findings from ChEMBL document CHEMBL5614452, “Synthesis and Optimization of Small Molecule Inhibitors of Prostate Specific Antigen” (ACS Med Chem Lett, 2024) are described below.

Data set [1] is described as follows: Stability in DMEM/F-12 medium assessed as compound remaining at 10 uM after 8 hrs by LC-MS/MS analysis. It counts as physicochemical. The note with it: read-out: Stability. The method in brief:
(§1)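 Compound incubated in DMEM/F12 medium at 37 °C and sampled at 0, 8 and 24 h. Stability reported as percent of compound remaining.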

Data set [2] in a line: Stability in DMEM/F-12 medium assessed as compound remaining at 10 uM after 24 hrs by LC-MS/MS analysis. It counts as physicochemical. The method in brief: as §1
Data set [3] concerns the target T1, Prostate-specific antigen (Homo sapiens) (UniProt P07288).
T1 sequence (whole entry): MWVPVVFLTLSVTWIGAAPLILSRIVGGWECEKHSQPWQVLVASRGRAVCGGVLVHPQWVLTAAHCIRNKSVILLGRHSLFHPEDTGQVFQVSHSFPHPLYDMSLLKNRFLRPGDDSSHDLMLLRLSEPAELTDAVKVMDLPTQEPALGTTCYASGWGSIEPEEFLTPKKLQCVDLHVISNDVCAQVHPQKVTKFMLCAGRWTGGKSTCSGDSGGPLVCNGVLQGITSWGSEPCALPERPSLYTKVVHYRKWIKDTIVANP
Kind of data set: Inhibition of recombinant human semen PSA at 0.000001 to 500 uM using Mu-HSSKLQAMC as substrate preincubated for 15 mins followed by substrate addition by fluorescence based assay. It counts as single protein. The note with it: dose lower 1e-06 µM, dose upper 500.0 µM. The method in brief: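 PSA inhibition in a biochemical assay. Compounds tested at 100 nM, 1 μM, 10 μM, 100 μM and 500 μM, plus a lower picomolar-level concentration. Compounds with no inhibition across this range were scored not active.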

In data set [4] the target is T2, Prostate-specific antigen (Homo sapiens, UniProt P07288).
T2 sequence (P07288 whole entry): T1 sequence (whole entry)
Put plainly: Inhibition of recombinant human semen PSA using Mu-HSSKLQAMC as substrate preincubated for 15 mins followed by substrate addition by fluorescence based assay.

The target in the next data set is Prothrombin (Homo sapiens, UniProt P00734). Kind of data set: Inhibition of thrombin (unknown origin) by fluorescence based assay. The method in brief:
(§2)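 Protease inhibition measured in biochemical enzyme assays, with the result reported as Ki.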

A further data set deals with T3, Neutrophil elastase (Homo sapiens, UniProt P08246).
T3 sequence (P08246 whole entry): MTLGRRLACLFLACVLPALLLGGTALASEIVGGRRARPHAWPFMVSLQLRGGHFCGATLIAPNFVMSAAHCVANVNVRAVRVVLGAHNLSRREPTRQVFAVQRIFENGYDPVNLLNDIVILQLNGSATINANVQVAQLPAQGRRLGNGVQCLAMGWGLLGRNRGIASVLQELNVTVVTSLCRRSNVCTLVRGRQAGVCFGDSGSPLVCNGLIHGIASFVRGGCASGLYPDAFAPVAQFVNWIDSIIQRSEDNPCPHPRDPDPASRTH
Put plainly: Inhibition of neutrophil elastase (unknown origin) using 7-amino-4-trifluoromethyl-coumarin based peptide as substrate measured for 1 hr by fluorescence based microplate reader assay. In outline:
as §2

Data set [5] in a line: Inhibition of alpha-chymotrypsin (unknown origin) using N-Benzoyl-L-tyrosine ethyl ester as substrate preincubated for 5 mins followed by substrate addition and measured every 1 min for 10 mins by microplate reader assay. Details: species or system Homo sapiens. In outline: as §2
A short description of data set [6]: Drug uptake in human HepG2 cells assessed as intracellular concentration per 10^9 cells at 10 uM incubated for 2 hrs by UHPLC-TSQ analysis. The note with it: hepg2, 2 h. It counts as ADME, cell-based. The method in brief:
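HepG2 cells exposed to compound. Intracellular amount expressed as nmol per 10^9 cells, n = 4.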

A short description of data set [7]: Aqueous solubility of compound incubated for 1 hr by HPLC analysis. It counts as physicochemical.
Data set [8] is described as follows: Cytotoxicity against human Ect1/E6E7 cells incubated for 1 to 3 hrs by MTT assay. The note with it: time 1-3 hrs. Format: toxicity, cell-based. In outline: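 Ect1/E6E7 human ectocervical cells exposed to compound for 1 or 3 h, with viability read by MTT assay. Nonoxynol-9 served as the positive cytotoxic control.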

Converted amounts (≈) assume the structure as drawn. The source made the active and inactive calls. The calls are words filed in the database; no cut-off is given here.

Take `COc1ccc(C(=O)n2nc(-c3cccnc3)nc2N)cc1OC`: the remaining at 8 h, 10 µM in data set [1] was around 4%. Further, in data set [2], the Stability entry was “Unstable”.

Consider `COc1ccc(Cn2nc(-c3cccnc3)nc2N)cc1OC`, for which the inhibition result in data set [3] was “inactive”.

For the compound `COc1ccc(-c2cc(N)n(C(=O)c3cc(OC)c(OC)c(OC)c3)n2)cn1`, the Ki in data set [4] was determined as 367 µM.

On to `COc1ccc(-c2cc(N)n(C(=O)c3ccc4[nH]cnc4c3)n2)cn1`, for which the Ki was found to be 411 nM at Prothrombin, 1.18 mM on Neutrophil elastase and 2740 nM in data set [5]. The remaining at 8 h, 10 µM in data set [1] was around 47%. Also, the Stability entry in data set [2] was “Unstable”. In addition, the Drug uptake in data set [6] amounted to 3.41 nmol. In data set [7], this compound returned a solubility at 1 h of 27 µM (≈ 9.03 µg/mL). Besides, the Activity result in data set [8] is on record as “Non-Toxic”.

Consider `COc1ccc(C(=O)n2nc(-c3ccncc3)cc2N)cc1OC`, for which the Ki in data set [4] came to 104 µM.

Take `CNc1cc(-c2ccc(OC)nc2)nn1C(=O)c1ccc(OC)c(OC)c1`: the inhibition result in data set [3] was “inactive”.

On to `COc1ccc(-c2cc(N(C)C)n(C(=O)c3ccc(OC)c(OC)c3)n2)cn1`, for which the inhibition entry in data set [3] was “inactive”.

For `Nc1n[nH]c(-c2cccnc2)n1`, the inhibition result in [3] was “inactive”.

Take `COc1cncc(-c2cc(N)n(C(=O)c3ccc(OC)c(OC)c3)n2)c1`: the inhibition result in data set [3] is “inactive”.

Take `COc1ccc(CC(=O)n2nc(-c3cccnc3)nc2N)cc1OC`: the Ki in data set [4] was found to be 308 µM.
